Assay results published in ChEMBL document CHEMBL1165916, “Interactions of 1-methyl-3-phenylpyrrolidine and 3-methyl-1-phenyl-3-azabicyclo[3.1.0]hexane with monoamine oxidase B” (Bioorg Med Chem, 2010).
The source made the active and inactive calls. The rule behind the calls is not given here.

Legend:
[1] = species: Papio hamadryas; assay: Ratio of Vmax to Km for baboon liver mitochondrial MAO-B assessed per mg of protein after 10 mins
Summary of the method: (§1)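 Incubation time was set within the linear range for each substrate. Stopped with (R)-deprenyl on ice; peroxidase-coupled spectrophotometric read-out. Rates in nmol/min-mg protein, fitted to Michaelis–Menten. Triplicate or duplicate.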

[2] = species: Papio hamadryas; assay: Activity at baboon liver mitochondrial MAO-B assessed as initial rate of H2O2 production after 10 mins assessed per mg of mitochondrial protein; summary of the method: as §1
[3] = species: Papio hamadryas; assay: Activity at baboon liver mitochondrial MAO-B assessed as initial rate of H2O2 production after 10 mins; summary of the method: as §1
[4] = species: Papio hamadryas; assay: Activity at baboon liver mitochondrial MAO-B assessed as H2O2 production at 250 uM after 6 to 15 mins pretreated with (R)-deprenyl
[5] = tested on: Mus musculus; assay: Neurotoxicity in C57BL/6 mouse assessed as depletion of dopamine level in striatum at 238 umol/kg, ip after 7 days by HPLC-ECD analysis relative to control; format: toxicity, organism-based; conditions: in vivo, 168 h
Summary of the method: (§2)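 Saline controls run alongside. Mice killed by cervical dislocation 7 days later. Striatal dopamine measured by HPLC-ECD, means ± SEM.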

[6] = species: Papio hamadryas; assay: Activity at baboon liver mitochondrial MAO-B assessed as H2O2 production at Vmax concentration after 15 mins
[7] = species: Papio hamadryas; assay: Activity at baboon liver mitochondrial MAO-B assessed as H2O2 production at 250 uM after 15 mins pretreated with MAOB inhibitor (R)-deprenyl
[8] = species: Papio hamadryas; assay: Activity at baboon liver mitochondrial MAO-B assessed as initial rate of H2O2 production after 15 mins assessed per mg of mitochondrial protein; summary of the method: as §1
[9] = species: Papio hamadryas; assay: Activity at baboon liver mitochondrial MAO-B assessed as H2O2 production at 250 uM after 15 mins
Summary of the method: (§3)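 Baboon liver mitochondria (0.15 mg protein/mL) incubated with substrate and chromogenic solution at 37 °C in 100 mM sodium phosphate, pH 7.4. Reactions stopped at 2.5–20 min with (R)-deprenyl on ice and centrifuged. H2O2 read by peroxidase-coupled spectrophotometric assay against an 11–88 µM calibration. Triplicate, means ± SEM.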

[10] = species: Papio hamadryas; assay: Activity at baboon liver mitochondrial MAO-B assessed as H2O2 production at 250 uM after 20 mins; summary of the method: as §3
[11] = species: Papio hamadryas; assay: Activity at baboon liver mitochondrial MAO-B assessed as H2O2 production at 500 uM after 20 mins; summary of the method: as §3
[12] = species: Papio hamadryas; assay: Ratio of Vmax to Km for baboon liver mitochondrial MAO-B assessed per mg of protein after 15 mins; summary of the method: as §1
[13] = species: Papio hamadryas; assay: Activity at baboon liver mitochondrial MAO-B assessed as initial rate of H2O2 production after 15 mins; summary of the method: as §1
[14] = species: Papio hamadryas; assay: Activity at baboon liver mitochondrial MAO-B assessed as initial rate of H2O2 production after 8 mins
Summary of the method: (§4)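 Baboon liver mitochondria stored at −70 °C and diluted with phosphate buffer containing 50% glycerol. MAO-B at 0.15 mg protein/mL in 100 mM sodium phosphate, pH 7.4, 37 °C, with eight substrate concentrations spanning two orders of magnitude. Incubation lasted 6 or 8 min (linear period). Stopped with (R)-deprenyl on ice, then centrifuged. H2O2 measured by peroxidase-coupled spectrophotometry against an 11–88 µM calibration. Duplicates; Michaelis–Menten fit gave Km, Vmax (nmol/min-mg), Vmax/Km.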

[15] = species: Papio hamadryas; assay: Activity at baboon liver mitochondrial MAO-B assessed as H2O2 production at 500 uM after 6 to 15 mins pretreated with (R)-deprenyl
Summary of the method: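 Mitochondria (0.3 mg protein/mL) were preincubated with (R)-deprenyl at 37 °C in 100 mM sodium phosphate, pH 7.4. They were then added to 500 µM substrate to give 0.15 mg protein/mL, with chromogenic solution, at 37 °C. Reactions were stopped with (R)-deprenyl, and H2O2 was measured by peroxidase-coupled spectrophotometry. Values were compared with fully active controls preincubated without inactivator.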

[16] = species: Papio hamadryas; assay: Activity at baboon liver mitochondrial MAO-B assessed as initial rate of H2O2 production after 8 mins assessed per mg of mitochondrial protein; summary of the method: as §4
[17] = species: Papio hamadryas; assay: Ratio of Vmax to Km for baboon liver mitochondrial MAO-B assessed per mg of protein after 8 mins; summary of the method: as §4
[18] = tested on: Mus musculus; assay: Neurotoxicity in C57BL/6 mouse assessed as depletion of dopamine level in striatum at 167 umol/kg, ip after 7 days by HPLC-ECD analysis relative to control; format: toxicity, organism-based; conditions: in vivo, 168 h; summary of the method: as §2
[19] = species: Papio hamadryas; assay: Ratio of Vmax to Km for baboon liver mitochondrial MAO-B assessed per mg of protein after 12.5 mins
Summary of the method: (§5)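 Baboon liver mitochondrial fraction (0.15 mg protein/mL; protein by Bradford) was incubated with substrate in 100 mM sodium phosphate, pH 7.4, at 37 °C for 12.5 min. (R)-Deprenyl (5 mM stock) was added and the samples were placed on ice, then centrifuged. H2O2 was read by peroxidase-coupled spectrophotometry against an 11–88 µM calibration. Initial rates were taken at eight substrate levels, in duplicate. Km and Vmax came from a Michaelis–Menten fit, with rates as nmol H2O2/min-mg protein.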

[20] = species: Papio hamadryas; assay: Activity at baboon liver mitochondrial MAO-B assessed as initial rate of H2O2 production after 12.5 mins assessed per mg of mitochondrial protein; summary of the method: as §5
[21] = species: Papio hamadryas; assay: Activity at baboon liver mitochondrial MAO-B assessed as initial rate of H2O2 production after 12.5 mins; summary of the method: as §5
[22] = species: Papio hamadryas; assay: Activity at baboon liver mitochondrial MAO-B assessed as initial rate of H2O2 production after 20 mins assessed per mg of mitochondrial protein; summary of the method: as §1
[23] = species: Papio hamadryas; assay: Activity at baboon liver mitochondrial MAO-B assessed as H2O2 production at 500 uM after 20 mins pretreated with MAOB inhibitor (R)-deprenyl
[24] = species: Papio hamadryas; assay: Activity at baboon liver mitochondrial MAO-B assessed as H2O2 production at Vmax concentration after 20 mins
[25] = species: Papio hamadryas; assay: Activity at baboon liver mitochondrial MAO-B assessed as initial rate of H2O2 production after 20 mins; summary of the method: as §1
[26] = species: Papio hamadryas; assay: Ratio of Vmax to Km for baboon liver mitochondrial MAO-B assessed per mg of protein after 20 mins; summary of the method: as §1
[27] = species: Papio hamadryas; assay: Activity at baboon liver mitochondrial MAO-B assessed as initial rate of H2O2 production after 6 mins assessed per mg of mitochondrial protein; summary of the method: as §4
[28] = species: Papio hamadryas; assay: Ratio of Vmax to Km for baboon liver mitochondrial MAO-B assessed per mg of protein after 6 mins; summary of the method: as §4
[29] = species: Papio hamadryas; assay: Activity at baboon liver mitochondrial MAO-B assessed as initial rate of H2O2 production after 6 mins; summary of the method: as §4

CN1CC=C(c2cccn2C)CC1
Vmax/Km [1]: 0.51 min⁻¹ | Vmax [2]: 22.2 nmol/min | Km [3]: 43.4 µM | Activity [4]: 5%

CN1CC=C(c2ccccc2)C1
Vmax/Km [1]: 0.28 min⁻¹ | Vmax [2]: 27.9 nmol/min | Km [3]: 100 µM

CN1CC2CC2(c2ccccc2)C1.O=C(O)C(=O)O (racemic)
Activity [5]: 111% | Activity [6]: 6% | Activity [7]: 1.79 µM | Vmax [8]: 16.9 nmol/min | Activity [9]: 27.3 µM | Activity [10]: Active | Activity [11]: Active | Vmax/Km [12]: 0.11 min⁻¹ | Km [13]: 148 µM

NCc1ccccc1
Km [14]: 249 µM | Activity [15]: 5% | Vmax [16]: 42.4 nmol/min/mg | Vmax/Km [17]: 0.17 min⁻¹

CN1CC=C(c2ccccc2)CC1.Cl
Activity [15]: 5% | Activity [18]: 27% | Vmax/Km [19]: 0.14 min⁻¹ | Vmax [20]: 11.7 nmol/min | Km [21]: 81.8 µM

CN1CCC(c2ccccc2)C1.O=C(O)C(=O)O (racemic)
Vmax [22]: 8.37 nmol/min | Activity [23]: 1.92 µM | Activity [5]: 99% | Activity [24]: 6% | Km [25]: 234 µM | Vmax/Km [26]: 0.04 min⁻¹ | Activity [10]: Active

NCCC(=O)c1ccccc1N
Activity [15]: 5% | Vmax [27]: 50 nmol/min/mg | Vmax/Km [28]: 0.85 min⁻¹ | Km [29]: 58.9 µM

CN1CCC(c2ccccc2)CC1
Vmax [8]: inactive
